An excerpt weighted towards active compounds, which were near 11% of everything screened.
S1P3 ag: human S1P3 receptor agonists, primary screen, cell-based, primary and confirmation, NFAT-BLA reporter; S1P3 NFAT-BLA reporter cells, agonism, FRET ratio; relative to 1 µM S1P, basal subtracted; activation, % at 4.5 µM; 60,000 tested, 0.1% active; AID 373, 2006;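 active = activation above the screen-wide mean plus 3 SD, cut at about 4.5% in these data, passing the limit was not always enough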
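Measure – % activation relative to 1 µM S1P (100%), per plate · System – stable CHO line with human S1P3, Gα16, NFAT-BLA reporter · Timing – cells plated overnight, compound 4 h 37 °C, substrate 2 h RT · Technique – fluorescent BLA substrate, ex 405 nm, em 460/535 nm ratio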
D1 allo mod: D1 CRE-luciferase signal change, two-sided – cell-based, HEK293 D1, dopamine EC30, D1 allosteric modulator project, primary screen | D(1A) dopamine receptor (Homo sapiens), P21728 | dopamine EC30 potentiation; actives deviate in either direction | B-score at 10 µM | 58,000 tested, 5.9% active | AID 641, 2007;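 active = luminescence count or its row- and column-corrected plate score outside the 99.7% band of the plate's sample wells, on either side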
Target sequence (P21728 whole entry, looked up): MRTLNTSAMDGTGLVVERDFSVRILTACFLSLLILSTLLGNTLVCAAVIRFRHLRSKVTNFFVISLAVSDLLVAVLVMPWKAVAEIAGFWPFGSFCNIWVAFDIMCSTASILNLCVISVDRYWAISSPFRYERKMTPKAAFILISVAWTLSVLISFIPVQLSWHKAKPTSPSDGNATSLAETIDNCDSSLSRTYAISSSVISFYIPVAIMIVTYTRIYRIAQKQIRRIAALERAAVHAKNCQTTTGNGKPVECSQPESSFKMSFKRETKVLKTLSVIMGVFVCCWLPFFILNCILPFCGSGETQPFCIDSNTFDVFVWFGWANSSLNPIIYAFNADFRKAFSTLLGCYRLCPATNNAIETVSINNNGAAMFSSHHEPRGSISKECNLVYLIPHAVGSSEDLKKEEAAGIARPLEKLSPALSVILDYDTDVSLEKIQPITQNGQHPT
M1 agonist: M1 muscarinic receptor agonists, primary screen, CHO-M1 cells, Fluo-4 calcium, agonist mode; Muscarinic acetylcholine receptor M1; Fluo-4 calcium fluorescence; stronger effect = higher value; B-score at 10 µM; 64,000 tested, 3% active; AID 626, 2007;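 active = fluorescence rise, raw or as B-score row- and column-corrected plate score, outside the 99.7% band of its plate's samples, either direction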
M1 antagonist: antagonists of rat M1 muscarinic receptor; Muscarinic acetylcholine receptor M1 (Rattus norvegicus), P08482; 64,000 tested, 3.4% active; B-score at 10 µM; CHO-M1 cells, Fluo-4 calcium, ACh EC80 antagonist mode; stronger effect = lower value;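 active = calcium fluorescence response, raw or row-and-column corrected B-score, differing from the plate sample mean either way at a set confidence level, mostly lower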
S1P1 ag pot: S1P1 agonists and agonism potentiators, primary screen, cell-based, primary and confirmation screens, CRE-bla reporter | Sphingosine 1-phosphate receptor 1 (Homo sapiens), P21453 | S1P1 CRE-bla cells, forskolin, beta-lactamase FRET, potentiator mode; S1P1 agonist co-added at EC20, 2 nM; 100% = saturating reference agonist, 0% = basal | activation, % at 9.5 µM | 56,000 tested, 0.57% active | AID 449, 2006;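 active = activation above a cutoff set at the mean activation of all tested compounds plus 3 SD, cut at about 54% in these data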;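 also: forskolin at 4 µM as EC80 and the EC20 agonist is SEW2871; 100% = SEW2871 at its EC100 plus forskolin at EC80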
M1 antag conf: rat M1 muscarinic receptor antagonists, confirmation, CHO cells, Fluo-4 calcium, duplicate. shares compounds with M1 antagonist. ACh EC80 antagonism; stronger effect = lower value. calcium response (max-min fluorescence) at 10 µM. 1,700 tested, 43% active;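 active = calcium response below the same-plate mean of wells given acetylcholine alone at its 80%-effect dose, minus 3 SD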;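 also: raw fluorescence intensity difference in arbitrary instrument units and not normalized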
mGluR4 antag: human mGluR4 response to M1 antagonist hits, M1 allosteric modulator project, cell-based, antagonist mode, secondary assay 1; shares compounds with M1 antagonist; CHO-mGluR4 calcium flux, Fluo-4 fluorescence, glutamate EC80; stronger effect = lower value; fluorescence response (max-min) at 10 µM; 1,700 tested, 0.9% active; AID 678, 2007;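 active = fluorescence response below the plate's average for near-maximal glutamate wells, less 3 SD of those wells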;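 also: raw unnormalized fluorescence span taken in the window right after glutamate addition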
The depositor's hits bear a star; . = no result shown.

SMILES | S1P3 ag | D1 allo mod | M1 agonist | M1 antagonist | S1P1 ag pot | M1 antag conf | mGluR4 antag
O=C(CN1C(=O)NC2(CCc3ccccc32)C1=O)Nc1cc(C(F)(F)F)ccc1N1CCOCC1 (centres undefined) | 1 | . | -0.055 | 0.058 | 1 | . | .
COc1ccc(CNC(=O)CCc2c(C)nc3ncnn3c2C)cc1 | 0 | 0.034 | 0.12 | 0.11 | 5 | . | .
CCOc1ccc(C2C=C(c3ccccc3)Nc3nnnn32)cc1 (centres undefined) | 0 | -0.36 | 0.51 | 0.0052 | 13 | . | .
Cc1ccc(S(=O)(=O)N2CCN(C3CCN(Cc4ccccc4)CC3)CC2)cc1 | -2 | 0.055 | -0.031 | -15* | 6 | 292* | 265
CNC(=O)C1C2C=CC3(O2)C1C(=O)N(C1CC1)C3C(=O)NCc1ccc(OC)cc1 (centres undefined) | . | -0.0055 | -0.57 | -2.1* | . | 679 | 243
C=CC(C)Sc1nc2c(c(=O)n(C)c(=O)n2C)n1Cc1ccccc1Cl (centres undefined) | -1 | 2 | 0.52 | -4.5* | 7 | 594 | 265
Cc1nc2ccc(NC(=O)Cc3cccs3)cc2s1 | 1 | . | -0.024 | -0.0021 | 8 | . | .
COc1ccccc1N1CCN(S(=O)(=O)c2cnc[nH]2)CC1 | -2 | 0.48 | 0.46 | 0.017 | 5 | . | .
Clc1ccc2[nH]c3c(NCCN4CCOCC4)ncnc3c2c1 | -1 | 3.2 | 1.1 | -0.34 | -35 | . | .
COc1cccc2cc(C(=O)N3CCN(C45CC6CC(CC(C6)C4)C5)CC3)c(=O)oc12 | -1 | -0.11 | 0.5 | -1.8* | 11 | 412* | 201
N#CC(C(=O)OC1CCCCC1)c1nc2ccccc2nc1N1CCCCC1 (centres undefined) | -1 | 0.45 | -0.56 | -0.035 | 8 | . | .
CCCOC(=O)c1ccc(OCC(O)CN2CCN(C(=O)c3ccccc3)CC2)cc1 (centres undefined) | 0 | 0.3 | -0.36 | -2* | -21 | 502 | 240
COc1ccc(S(=O)(=O)N2CCCC(C(=O)N3CCOCC3)C2)cc1C (centres undefined) | 0 | -0.31 | 0.1 | 0.34 | 1 | . | .
c1nnc(NC2=NCCCCC2)s1 | 0 | 0.17 | -1.4 | -0.74 | 3 | . | .
CN(C(=O)CSc1nc(-c2ccc(F)cc2)cs1)C1CCS(=O)(=O)C1 (centres undefined) | -1 | 1.2 | -0.17 | -3.1* | 16 | 407 | 210
CCOc1ccc(C2C=C(c3ccc(C)cc3)Nc3nnnn32)cc1 (centres undefined) | 0 | 0.02 | 1.5 | 0.14 | 3 | . | .
O=C(CCNS(=O)(=O)c1cccc2nonc12)N1CCN(c2cccc(Cl)c2)CC1 | . | . | 0.19 | -3.1* | . | 253* | 251
Oc1ccccc1Oc1ncc(Br)c(N2CCOCC2)n1 | 0 | 3 | -0.35 | -17* | -3 | 16* | 258
O=C1C2C3CCCC3=C3CCCC3C2C(=O)N1c1ccccc1 (centres undefined) | -1 | 0.58 | -0.15 | -3.2* | -35 | 321* | 195
COc1ccc(OC)c(CNC(=O)C2CCN(C(=O)N(C)C)CC2)c1 | 0 | 1.8 | -0.32 | -3* | -7 | 644 | 266
CCN1CCN(C(c2cccs2)C(C)NC(=O)c2cccnc2)CC1 (centres undefined) | 0 | -4.4* | -0.086 | -1.4* | 1 | 578* | 239
CCCCSc1nc2c(cc1C#N)CCC2 | -1 | 2.1 | 0.57 | -0.1 | 10 | . | .
c1ccc2c(c1)[nH]c1c(N3CCSCC3)ncnc12 | -5 | . | 3.9 | -2.9* | 18 | 678 | 241
